Measured values as given in ChEMBL document CHEMBL4680082 (J Med Chem, 2016).
Several values for one entry are separate records, joined by “and”; a condition that tells them apart may be missing. Equal entries are not always repeated.

Tests used:
[1] = biological target: T1, 5-hydroxytryptamine receptor 2C (Homo sapiens) (UniProt P28335); test: Agonist activity at human 5-HT2C receptor expressed in human Flp-In-293 cells assessed as induction of calcium flux incubated for 1 hr by Fluo-4 direct dye based FLIPR assay relative to 5-HT; assay type: functional, cell-based; conditions: filed as agonist
T1 sequence (whole entry): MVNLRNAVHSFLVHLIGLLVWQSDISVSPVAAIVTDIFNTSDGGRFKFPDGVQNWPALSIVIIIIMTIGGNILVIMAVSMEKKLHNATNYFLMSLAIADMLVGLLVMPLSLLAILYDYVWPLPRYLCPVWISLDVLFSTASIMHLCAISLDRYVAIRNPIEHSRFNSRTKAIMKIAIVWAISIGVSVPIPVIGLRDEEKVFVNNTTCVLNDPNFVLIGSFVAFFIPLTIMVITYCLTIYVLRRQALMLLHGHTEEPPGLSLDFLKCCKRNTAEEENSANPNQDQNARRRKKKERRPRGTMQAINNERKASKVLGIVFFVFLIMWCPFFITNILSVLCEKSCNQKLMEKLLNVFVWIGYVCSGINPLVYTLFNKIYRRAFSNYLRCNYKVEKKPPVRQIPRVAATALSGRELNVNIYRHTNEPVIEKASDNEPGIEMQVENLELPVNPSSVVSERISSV

[2] = biological target: T2, 5-hydroxytryptamine receptor 2A (Homo sapiens, UniProt P28223)
[3] = biological target: T3, 5-hydroxytryptamine receptor 2C (Homo sapiens, UniProt P28335);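 note: Agonist-induced calcium flux in Flp-In-293 cells expressing the human receptor, read by FLIPR with Fluo-4 Direct dye after 1 hr incubation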
T3 sequence (P28335 whole entry): T1 sequence (whole entry)

[4] = biological target: T4, 5-hydroxytryptamine receptor 2B (Homo sapiens, UniProt P41595); test: Agonist activity at human 5-HT2B receptor expressed in human Flp-In-293 cells assessed as induction of calcium flux incubated for 1 hr by Fluo-4 direct dye based FLIPR assay relative to 5-HT; assay type: functional, cell-based
[5] = biological target: T4, 5-hydroxytryptamine receptor 2B
[6] = biological target: T3, 5-hydroxytryptamine receptor 2C; test: Agonist activity at human 5-HT2C INI receptor expressed in human HEK293 cells assessed as induction of beta-arrestin-2 recruitment incubated for 20 hrs by Tango assay; assay type: cell-based
Summary of the method: (§1)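 Tango assay in HTLA cells (HEK line expressing TEV-fused β-arrestin-2 and tTA-driven luciferase) transfected with 5-HT2C INI–tTA fusion carrying a TEV site. Cells were stimulated with the same dilutions used for FLIPR, 20 h at 37 °C and 5% CO2, then lysed with Bright-Glo for 20 min at room temperature and read by luminescence. Data normalized to % 5-HT and fitted sigmoidally; n = 3 in triplicate. Bias from log(Emax/EC50).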

[7] = biological target: T3, 5-hydroxytryptamine receptor 2C; test: Agonist activity at human 5-HT2C INI receptor expressed in human Flp-In-293 cells assessed as induction of calcium flux incubated for 1 hr by Fluo-4 direct dye based FLIPR assay; assay type: functional, cell-based
Summary of the method: (§2)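 Calcium flux in Flp-In-293 cells stably expressing the human 5-HT2C INI isoform, Fluo-4 Direct loading for 1 h at 37 °C. Drug dilutions identical to those in the parallel Tango assay, 300 s read at 1 read/s, normalized to % 5-HT. Triplicate, mean ± SEM (n = 3). Bias factors were calculated from change in relative activity, log(Emax/EC50).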

[8] = biological target: T1, 5-hydroxytryptamine receptor 2C (Homo sapiens); test: Agonist activity at human 5-HT2C INI receptor expressed in human HEK293 cells assessed as induction of beta-arrestin-2 recruitment incubated for 20 hrs by Tango assay relative to 5HT; assay type: cell-based; summary of the method: as §1
[9] = biological target: T1, 5-hydroxytryptamine receptor 2C (Homo sapiens); test: Agonist activity at human 5-HT2C INI receptor expressed in human Flp-In-293 cells assessed as induction of calcium flux incubated for 1 hr by Fluo-4 direct dye based FLIPR assay relative to 5-HT; assay type: functional, cell-based; conditions: filed as agonist; summary of the method: as §2
[10] = biological target: T2, 5-hydroxytryptamine receptor 2A; test: Agonist activity at human 5-HT2A receptor expressed in human Flp-In-293 cells assessed as induction of calcium flux incubated for 1 hr by Fluo-4 direct dye based FLIPR assay relative to 5-HT; assay type: functional, cell-based
[11] = biological target: T1, 5-hydroxytryptamine receptor 2C (Homo sapiens); test: Agonist activity at human 5-HT2C receptor expressed in human Flp-In-293 cells assessed as induction of calcium flux by measuring log (Emax/EC50) incubated for 1 hr by Fluo-4 direct dye based FLIPR assay; assay type: functional, cell-based
[12] = biological target: T2, 5-hydroxytryptamine receptor 2A; test: Agonist activity at human 5-HT2A receptor expressed in human Flp-In-293 cells assessed as induction of calcium flux by measuring log(Emax/EC50) incubated for 1 hr by Fluo-4 direct dye based FLIPR assay; assay type: functional, cell-based
[13] = biological target: T4, 5-hydroxytryptamine receptor 2B; test: Agonist activity at human 5-HT2B receptor expressed in human Flp-In-293 cells assessed as induction of calcium flux by measuring log(Emax/EC50) incubated for 1 hr by Fluo-4 direct dye based FLIPR assay; assay type: functional, cell-based

T2 sequence (P28223 whole entry): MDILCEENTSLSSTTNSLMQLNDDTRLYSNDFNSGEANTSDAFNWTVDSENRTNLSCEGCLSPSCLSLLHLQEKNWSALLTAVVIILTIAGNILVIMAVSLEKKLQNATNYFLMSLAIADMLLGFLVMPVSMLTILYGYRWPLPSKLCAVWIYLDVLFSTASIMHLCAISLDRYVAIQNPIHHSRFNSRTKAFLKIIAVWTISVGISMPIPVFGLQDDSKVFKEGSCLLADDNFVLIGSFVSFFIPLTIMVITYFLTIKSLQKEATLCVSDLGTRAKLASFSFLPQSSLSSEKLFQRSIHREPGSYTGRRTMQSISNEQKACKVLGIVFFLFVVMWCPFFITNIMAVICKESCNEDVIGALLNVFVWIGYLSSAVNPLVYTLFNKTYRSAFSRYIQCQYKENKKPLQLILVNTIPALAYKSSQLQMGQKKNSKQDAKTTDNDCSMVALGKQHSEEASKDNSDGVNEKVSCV
T4 sequence (P41595 whole entry): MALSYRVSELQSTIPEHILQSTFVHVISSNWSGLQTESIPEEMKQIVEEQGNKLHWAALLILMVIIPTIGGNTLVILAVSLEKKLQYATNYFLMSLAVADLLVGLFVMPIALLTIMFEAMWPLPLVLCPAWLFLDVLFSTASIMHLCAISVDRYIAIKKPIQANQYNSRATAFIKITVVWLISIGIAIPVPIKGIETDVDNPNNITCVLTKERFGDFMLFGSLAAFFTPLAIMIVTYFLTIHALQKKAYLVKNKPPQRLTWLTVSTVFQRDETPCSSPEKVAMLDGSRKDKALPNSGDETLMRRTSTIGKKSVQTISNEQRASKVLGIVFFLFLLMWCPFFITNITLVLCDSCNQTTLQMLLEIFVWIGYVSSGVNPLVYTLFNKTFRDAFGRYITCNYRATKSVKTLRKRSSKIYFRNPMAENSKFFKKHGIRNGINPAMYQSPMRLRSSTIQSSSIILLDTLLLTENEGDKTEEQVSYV

SMILES | Emax [1] | EC50 [2] | EC50 [3] | EC50 [5] | other results
C=C(C)COc1ccc2occc2c1[C@H]1C[C@@H]1CN | 99% | 260 nM | 25 nM | 150 nM | Emax ([4]; filed as agonist): 40%
C=CCOc1ccc2occc2c1[C@H]1C[C@@H]1CN | 103% | 213 nM | 5.3 nM | 348 nM | EC50 ([6]; read-out: EC50): 20 nM; EC50 [7]: 8.7 nM; Emax [8]: 25%; Emax [9]: 92%
NC[C@H]1C[C@@H]1c1c(OCC2CC2)ccc2c1CCO2 | 95% | 754 nM | 26 nM | 269 nM | 
NC[C@H]1C[C@@H]1c1c(OCCF)ccc2c1CCO2 | 76% | 2320 nM | 73 nM |  | EC50 ([6]; read-out: EC50): 318 nM; EC50 ([6]; read-out: pEC50 (converted)): 324 nM; Emax ([10]; filed as agonist): 63%; EC50 [7]: 41 nM; Emax ([8]; filed as agonist): 42%; Emax [9]: 93%
CCCOc1ccc2c(c1[C@@H]1C[C@H]1CN)CCO2 | 94% |  | 96 nM |  | 
CCCOc1ccc2c(c1[C@H]1C[C@@H]1CN)CCO2 | 104% | 749 nM | 20 nM | 258 nM | 
CCOc1ccc2c(c1[C@@H]1C[C@H]1CN)CCO2 | 105% | 976 nM | 41 nM | 781 nM | log(ratio) [11]: 7.41; log(ratio) [12]: 5.55; Emax [10]: 35%; log(ratio) [13]: 5.58; Emax [4]: 30%
NC[C@@H]1C[C@H]1c1c(OCC2CC2)ccc2occc12 | 87% |  | 113 nM | 513 nM and 524 nM | Emax [4]: 27%
COc1ccc2c(c1[C@H]1C[C@@H]1CN)CCO2 | 101% | 117 nM | 8.9 nM | 77 nM | log(ratio) [11]: 8.05; log(ratio) [12]: 6.89; Emax ([10]; filed as agonist): 90%; log(ratio) [13]: 6.96; Emax ([4]; filed as agonist): 70%
CCCOc1ccc2occc2c1[C@H]1C[C@@H]1CN | 98% | 392 nM | 10 nM |  | 
CC(C)Oc1ccc2occc2c1[C@@H]1C[C@H]1CN | 97% | 938 nM | 21 nM | 453 nM | log(ratio) [11]: 7.66; log(ratio) [12]: 5.61; Emax [10]: 38%; log(ratio) [13]: 5.74; Emax [4]: 25%
C=CCOc1ccc2c(c1[C@H]1C[C@@H]1CN)CCO2 | 101% | 618 nM | 11 nM | 258 nM | EC50 ([6]; read-out: EC50): 267 nM; EC50 [7]: 26 nM; Emax [8]: 35%; Emax [9]: 93%
CCc1cc2c([C@@H]3C[C@H]3CN)c(OCCF)ccc2o1 | 84% |  | 81 nM |  | 
CCc1cc2c([C@H]3C[C@@H]3CN)c(OCC3CC3)ccc2o1 | 101% |  | 138 nM |  | 
NC[C@@H]1C[C@H]1c1c(OCCF)ccc2c1CCO2 | 79% | 1960 nM | 302 nM |  | Emax ([10]; filed as agonist): 55%
CCc1cc2c([C@@H]3C[C@H]3CN)c(OC)ccc2o1 | 88% |  | 101 nM |  | 
C[C@H]1CNCCc2ccc(Cl)cc21 |  |  |  |  | Emax ([8]; filed as agonist): 91%
NC[C@H]1C[C@@H]1c1c(OCC2CC2)ccc2occc12 | 99% | 456 nM | 12 nM | 180 nM | Emax [4]: 27%
NC[C@@H]1C[C@H]1c1c(OCC2CC2)ccc2c1CCO2 | 65% |  | 283 nM |  | 
CCCOc1ccc2occc2c1[C@@H]1C[C@H]1CN | 88% |  | 87 nM |  | 

SMILES | Emax [1] | EC50 [2] | EC50 [3] | EC50 [5] | other results
NC[C@@H]1C[C@H]1c1c(OCCF)ccc2occc12 | 98% | 393 nM | 33 nM | 448 nM | Emax [10]: 22%; Emax [4]: 34%
C=CCOc1ccc2c(c1[C@@H]1C[C@H]1CN)CCO2 | 90% |  | 94 nM |  | 
COc1ccc2occc2c1[C@@H]1C[C@H]1CN | 96% | 109 nM | 6.76 nM and 6.6 nM | 725 nM | log(ratio) [11]: 8.16; log(ratio) [12]: 6.78; Emax ([10]; filed as agonist): 66%; log(ratio) [13]: 5.88; Emax ([4]; filed as agonist): 55%
CCOc1ccc2c(c1[C@H]1C[C@@H]1CN)CCO2 | 106% | 113 nM | 2.7 nM | 58.9 nM and 54 nM | log(ratio) [11]: 8.59; log(ratio) [12]: 6.86; Emax ([10]; filed as agonist): 81%; log(ratio) [13]: 7.03; Emax ([4]; filed as agonist): 58%
CCc1cc2c([C@H]3C[C@@H]3CN)c(OCCF)ccc2o1 | 106% | 2210 nM | 11 nM | 550 nM | EC50 ([6]; read-out: EC50): 96 nM; EC50 [7]: 22 nM; Emax ([8]; filed as agonist): 50%; Emax [9]: 93%
CCCOc1ccc2oc(CC)cc2c1[C@H]1C[C@@H]1CN |  |  | 81 nM |  | 
COc1ccc2c(c1[C@@H]1C[C@H]1CN)CCO2 | 102% | 295 nM | 19 nM | 279 nM | log(ratio) [11]: 7.73; log(ratio) [12]: 6.35; Emax ([10]; filed as agonist): 66%; log(ratio) [13]: 6.21; Emax ([4]; filed as agonist): 45%
C=CCOc1ccc2occc2c1[C@@H]1C[C@H]1CN | 101% |  | 56 nM |  | 
CCOc1ccc2oc(CC)cc2c1[C@H]1C[C@@H]1CN | 100% | 2630 nM and 2600 nM | 15 nM | 309 nM | 
COc1ccc2occc2c1[C@H]1C[C@@H]1CN | 93% | 37 nM | 1.6 nM | 111 nM | log(ratio) [11]: 8.76; log(ratio) [12]: 7.37; Emax ([10]; filed as agonist): 86%; log(ratio) [13]: 6.76; Emax ([4]; filed as agonist): 64%
C=C(C)COc1ccc2occc2c1[C@@H]1C[C@H]1CN | 70% |  | 261 nM | 733 nM | Emax [4]: 33%
CCOc1ccc2occc2c1[C@H]1C[C@@H]1CN | 106% | 111 nM | 2.6 nM | 84 nM | Emax ([10]; filed as agonist): 74%
CCOc1ccc2occc2c1[C@@H]1C[C@H]1CN | 107% | 585 nM | 26 nM |  | Emax [10]: 15%
CCc1cc2c([C@@H]3C[C@H]3CN)c(OCC3CC3)ccc2o1 | 69% |  | 446 nM |  | 
CCOc1ccc2oc(CC)cc2c1[C@@H]1C[C@H]1CN | 76% |  | 115 nM |  | 
CC(C)Oc1ccc2occc2c1[C@H]1C[C@@H]1CN | 99% | 298 nM | 6.2 nM | 174 nM | log(ratio) [11]: 8.2; log(ratio) [12]: 6.42; Emax ([10]; filed as agonist): 79%; log(ratio) [13]: 6.35; Emax [4]: 39%
C=C(F)COc1ccc2occc2c1[C@H]1C[C@@H]1CN | 103% | 358 nM | 9.2 nM | 128 nM | Emax [4]: 38%
C=CCOc1ccc2oc(CC)cc2c1[C@H]1C[C@@H]1CN |  |  | 23 nM | 433 nM | EC50 ([6]; read-out: EC50): 30 nM; EC50 [7]: 25 nM
CCc1cc2c([C@H]3C[C@@H]3CN)c(OC)ccc2o1 | 101% | 939 nM | 2.7 nM | 60 nM | 
C=C(F)COc1ccc2occc2c1[C@@H]1C[C@H]1CN | 93% |  | 99 nM | 585 nM | Emax [4]: 29%
